Scp-1 inhibitor: Scp-1 phosphatase inhibitors, primary screen, biochemical, colorimetric, uHTS | Carboxy-terminal domain RNA polymerase II polypeptide A small phosphatase 1 (Homo … | AID 493091, 2011 | Recombinant Scp1, phosphopeptide, malachite green phosphate absorbance | inhibition, % at 20 µM | actives 0.88% (n = 340,000);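 active = inhibition above about 50% at 20 µM, limit read from the data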
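Material – SCP-1 phosphatase catalytic domain, residues 76-261 · Buffer or medium – Acidic Tris acetate buffer with magnesium and detergent · Also added – Phospho 17-mer peptide substrate · Compound – single 20 µM dose, 1% DMSO · Times – 45 min room-temperature reaction, 5 min colour, 30 min stabiliser · Technique – Phosphate-binding colour reagent, absorbance read at 630 nm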
SUMO1-SIM PPI: modulators of SUMO1 protein-protein interactions, primary screen, biochemical, uHTS; Small ubiquitin-related modifier 1 (Homo sapiens), P63165; SUMO1 binding to a labelled peptide, TR-FRET, 1 h; inhibition, % at 20 µM; actives 0.33% (n = 360,000); in the data active = inhibition above about 37%
Target sequence (P63165 whole entry, looked up): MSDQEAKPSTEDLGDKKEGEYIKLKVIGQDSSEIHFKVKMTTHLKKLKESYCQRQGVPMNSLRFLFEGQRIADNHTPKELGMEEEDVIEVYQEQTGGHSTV
STEP inh: STEP phosphatase inhibitors, primary screen, biochemical, fluorescence intensity, uHTS; Tyrosine-protein phosphatase non-receptor type 5 (Homo sapiens), P54829; recombinant STEP, OMFP fluorogenic substrate; inhibition, % at 20 µM; actives 0.25% (n = 360,000); AID 588621, 2011;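 active = inhibition at 20 µM, scaled per plate between control wells, above about 37%, limit read from the data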
Target sequence (P54829 whole entry, looked up): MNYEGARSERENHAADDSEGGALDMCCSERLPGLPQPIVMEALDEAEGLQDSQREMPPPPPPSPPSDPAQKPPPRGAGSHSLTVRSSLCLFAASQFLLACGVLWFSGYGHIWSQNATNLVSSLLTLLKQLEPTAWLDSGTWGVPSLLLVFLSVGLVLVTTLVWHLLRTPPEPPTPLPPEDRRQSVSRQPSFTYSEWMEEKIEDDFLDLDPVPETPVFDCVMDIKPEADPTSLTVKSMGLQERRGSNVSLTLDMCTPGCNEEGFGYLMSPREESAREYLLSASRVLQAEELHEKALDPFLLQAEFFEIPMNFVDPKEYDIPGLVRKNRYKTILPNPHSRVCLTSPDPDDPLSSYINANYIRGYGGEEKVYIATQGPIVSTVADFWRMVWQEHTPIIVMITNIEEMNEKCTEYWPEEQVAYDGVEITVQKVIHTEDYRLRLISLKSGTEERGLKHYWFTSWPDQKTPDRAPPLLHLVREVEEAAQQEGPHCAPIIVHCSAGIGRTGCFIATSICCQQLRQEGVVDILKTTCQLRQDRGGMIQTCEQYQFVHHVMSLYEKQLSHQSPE
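System: STEP phosphatase, cell-free reaction; Buffer or medium: Bis-Tris pH 6.0 buffer with DTT, detergent; Incubation: 20 min at room temperature, dark; Measured by: fluorescence, 480/540 nm.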
CSN deneddyl inh: inhibitors of CSN-mediated cullin deneddylation, primary screen, biochemical, fluorescence polarization, uHTS; COP9 signalosome complex subunit 5 (Homo sapiens), Q92905; Purified CSN, SCF-Nedd8-OG deneddylation; inhibition, % at 12.5 µM; actives 0.38% (n = 360,000); AID 651999, 2013;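 active = pattern-corrected inhibition above about 35%, with an unprinted fluorescence ratio check between 0.5 and 1.5, limit read from the data, passing the limit was not always enough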
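Assay system: purified human Csn5 enzyme expressed in HEK293T cells; Input: 0.24 nM Csn5 enzyme, final concentration; Reagent: 10 nM SCFSkp2-Nedd8OG; Compound dosing: 12.5 µM single point; Times: reaction 90 min, room temperature; Technique: fluorescence polarization readout.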
LMPTP block: LMPTP phosphatase inhibitors, primary screen, biochemical, fluorescence intensity, uHTS | recombinant LMPTP-A, OMFP fluorogenic substrate | actives 0.22% (n = 360,000) | inhibition, % at 20 µM | Low molecular weight phosphotyrosine protein phosphatase (Homo sapiens), P24666;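 active = compounds that cut the enzyme signal by at least half of the control window in the single-dose screen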
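Test system – LMPTP-A enzyme · Amount – LMPTP-A at 0.625 nM final in the reaction · Buffer or medium – Bis-Tris pH 6.0, DTT, detergent · Reagent – OMFP 400 µM · Doses – single 20 µM dose · Schedule – reaction 50 min, room temperature, dark · Detection – fluorescence intensity of OMFP turnover product · Evaluation – percent inhibition versus substrate-only and uninhibited controls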
DNMT1 inh: human DNMT1 methyltransferase inhibitors, primary screen, biochemical, molecular beacon, fluorescence, HinP1I cleavage, uHTS; inhibition (reported as % activation of signal), % at 10 µM; actives 0.83% (n = 360,000); AID 588458, 2011; in the data active = inhibition above about 50%
Scp-1 conf: Scp-1 phosphatase inhibitors, retest, confirmation, biochemical, colorimetric, single concentration; actives 61% (n = 2,500); inhibition, % at 20 µM; recombinant SCP-1 catalytic domain, phosphate release, malachite green absorbance; shares compounds with Scp-1 inhibitor
Scp-1 MG ctr: colorimetric readout interference by compounds, confirmation, artefact control for Scp-1 inhibitor project, biochemical, single concentration. Colorimetric interference counterscreen, malachite green absorbance 630 nm. 2,500 tested, under 10 active. AID 540313, 2011. shares compounds with Scp-1 inhibitor. apparent inhibition (interference), % at 20 µM;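 also: compounds added after enzyme reaction finished so only phosphate colour detection is probed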
Scp1 DSF: Scp-1 binding by thermal shift, confirmation, orthogonal assay for Scp-1 inhibitor project, biophysical, differential scanning fluorimetry. Recombinant SCP1, Sypro Orange thermal shift Tm. shares compounds with Scp-1 inhibitor. actives 25% (n = 1,500). AID 540329, 2011. thermal shift relative to vanadate control, % at 40 µM;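 active = substances whose mean melting-temperature shift, as a percentage of the reference inhibitor's shift, reaches about 5.3%, limit read from the data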
Hits are given with their value. This is a sample that favours compounds with a hit; in the whole collection about 2% have one here.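 The calls were made as follows, unless noted: active = inhibition of at least 30% at 20 µM; inactive = the rest.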

`CC(C)CCN1CC(C(=O)NCCC2=CCCCC2)CC1=O` (stereo not drawn) gave Scp-1 inhibitor inactive, SUMO1-SIM PPI inactive, STEP inh inactive, CSN deneddyl inh inactive, LMPTP block inactive, DNMT1 inh inactive, Scp-1 conf inactive and Scp-1 MG ctr inactive.
`COc1ccc(/C=N\NC(=O)c2ccc([N+](=O)[O-])c(C)c2)cc1COc1ccccc1C(N)=O` gave Scp-1 inhibitor 67, SUMO1-SIM PPI 54, STEP inh inactive, CSN deneddyl inh 35, LMPTP block inactive, DNMT1 inh inactive, Scp-1 conf 34, Scp-1 MG ctr inactive and Scp1 DSF inactive.
`CCOc1ccc(/C=N/NC(=O)c2cc(-c3cccn3C)n[nH]2)cc1` gave Scp-1 inhibitor inactive, SUMO1-SIM PPI inactive, STEP inh inactive, CSN deneddyl inh inactive, LMPTP block inactive and DNMT1 inh inactive.
Screening O=C(Cn1ccc2ccccc2c1=O)NCCC(=O)Nc1cccnc1 returned Scp-1 inhibitor 60.4, SUMO1-SIM PPI inactive, STEP inh inactive, CSN deneddyl inh inactive, LMPTP block inactive, DNMT1 inh inactive, Scp-1 conf inactive and Scp-1 MG ctr inactive.
`O=C(CCC1CCCCC1)Nc1ccccc1C(=O)N1CCOCC1` gave Scp-1 inhibitor inactive, SUMO1-SIM PPI inactive, STEP inh inactive, CSN deneddyl inh inactive, LMPTP block inactive and DNMT1 inh inactive.
Screening O=C1C(Cl)=C(N2CCC(C(=O)O)CC2)C(=O)c2ccccc21 returned Scp-1 inhibitor inactive, SUMO1-SIM PPI inactive, STEP inh inactive, CSN deneddyl inh inactive, LMPTP block inactive and DNMT1 inh inactive.
`CCCCOC(=O)c1cc(-c2ccc(/C=N/n3cnnc3)o2)ccc1Cl` gave Scp-1 inhibitor 91, SUMO1-SIM PPI inactive, STEP inh inactive, CSN deneddyl inh inactive, LMPTP block inactive, DNMT1 inh inactive, Scp-1 conf inactive and Scp-1 MG ctr inactive.
For OCCNC1=NCCN1 the results were Scp-1 inhibitor inactive, SUMO1-SIM PPI inactive, STEP inh inactive, CSN deneddyl inh inactive, LMPTP block inactive and DNMT1 inh inactive.
O=C(NN=C1c2ccccc2-c2ccccc21)c1ccccn1 was read as Scp-1 inhibitor 72.8, SUMO1-SIM PPI inactive, STEP inh inactive, CSN deneddyl inh inactive, LMPTP block inactive, DNMT1 inh inactive, Scp-1 conf inactive and Scp-1 MG ctr inactive.
Screening NC1=NC(=O)/C(=C/c2ccccc2OS(=O)(=O)c2ccccc2)S1 returned Scp-1 inhibitor inactive, SUMO1-SIM PPI inactive, STEP inh inactive, CSN deneddyl inh inactive, LMPTP block inactive and DNMT1 inh inactive.
`COc1ccccc1C(C)NC(=O)c1cc(=O)[nH]c2ccccc12` (stereo not drawn) gave Scp-1 inhibitor 74, SUMO1-SIM PPI inactive, STEP inh inactive, CSN deneddyl inh inactive, LMPTP block inactive, DNMT1 inh inactive, Scp-1 conf inactive and Scp-1 MG ctr inactive.
For Cc1cccc(C)c1NC(=S)NCCCN1CCCC1=O the results were Scp-1 inhibitor inactive, SUMO1-SIM PPI inactive, STEP inh inactive, CSN deneddyl inh inactive, LMPTP block inactive, DNMT1 inh inactive, Scp-1 conf inactive and Scp-1 MG ctr inactive.
For Cc1sc(NC(=O)Cn2nc(C(F)(F)F)cc2C)c(C(=O)OC(C)C)c1C the results were Scp-1 inhibitor 63, SUMO1-SIM PPI inactive, STEP inh inactive, CSN deneddyl inh inactive, LMPTP block inactive, DNMT1 inh inactive, Scp-1 conf inactive and Scp-1 MG ctr inactive.
For O=C(COC(=O)c1ccc(OC(F)(F)F)cc1)Nc1ncccn1 the results were Scp-1 inhibitor 82, SUMO1-SIM PPI inactive, STEP inh inactive, CSN deneddyl inh inactive, LMPTP block inactive, DNMT1 inh inactive, Scp-1 conf 49, Scp-1 MG ctr inactive and Scp1 DSF inactive.
For COc1cccc(C(=O)c2cn(CC(=O)NCc3ccco3)c3nc(C)ccc3c2=O)c1 the results were Scp-1 inhibitor 62.1, SUMO1-SIM PPI inactive, STEP inh inactive, CSN deneddyl inh inactive, LMPTP block inactive, DNMT1 inh inactive, Scp-1 conf 66.3, Scp-1 MG ctr inactive and Scp1 DSF inactive.
Screening O=C(Cn1ncc2c1-c1ccccc1OC2)N1CCc2ccccc21 returned Scp-1 inhibitor inactive, SUMO1-SIM PPI inactive, STEP inh inactive, CSN deneddyl inh inactive, LMPTP block inactive and DNMT1 inh inactive.
CC(C)(C)NC(=O)C(c1ccc(-c2ccccc2)cc1)n1c(=O)c(-c2ccco2)nc2ccccc21 (stereo not drawn) was read as SUMO1-SIM PPI inactive, CSN deneddyl inh inactive and LMPTP block inactive.
CCn1cc(CN2CCCC(C(=O)Nc3ccc(-c4cscn4)cc3)C2)c(C)n1 (stereo not drawn) was read as Scp-1 inhibitor inactive, SUMO1-SIM PPI inactive, STEP inh inactive, CSN deneddyl inh inactive, LMPTP block inactive and DNMT1 inh inactive.
Screening O=C1NC(=S)SC1=Cc1cccs1 returned Scp-1 inhibitor 53.1, SUMO1-SIM PPI inactive, STEP inh inactive, CSN deneddyl inh inactive, LMPTP block inactive, DNMT1 inh inactive, Scp-1 conf inactive and Scp-1 MG ctr inactive.

Compound activity from PubChem.
